The source of these data is ChEMBL document CHEMBL1128288, “7-Azetidinylquinolones as antibacterial agents. 3. Synthesis, properties and structure-activity relationships of the stereoisomers containing a 7-(3-amino-2-methyl-1-azetidinyl) moiety” (J Med Chem, 1995).

Values after ≈ are worked out from the molar mass of the structure shown.

One data set has as its system Bacillus cereus. Description: In vitro antibacterial activity measured as minimum inhibitory concentration was evaluated on Bacillus cereus ATCC 11778 (Bc). It counts as functional. As to conditions: Bacillus cereus, ATCC 11778; read-out: MIC. A digest of the protocol: (§1)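 Serial 2-fold agar dilution in Mueller Hinton medium, run side by side with reference quinolones. Inoculum 10^5 cfu/mL; compound range 0.007–16 µg/mL.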

The next data set deals with Bacillus subtilis. Description: In vitro antibacterial activity measured as minimum inhibitory concentration was evaluated on Bacillus subtilis ATCC 6633(Bs). As to conditions: Bacillus subtilis, ATCC 6633; read-out: MIC. The data set is classed as functional. In outline: as §1
Another data set relates to Enterobacter cloacae. Description: In vitro antibacterial activity measured as minimum inhibitory concentration, was evaluated on Enterobacter cloacae ATCC 23355 (Ecl). It counts as functional. As to conditions: Enterobacter cloacae, ATCC 23355; read-out: MIC.
The test system of the next data set is Klebsiella pneumoniae. Description: In vitro antibacterial activity measured as minimum inhibitory concentration was evaluated on klebsiella pneumoniae ATCC 10031 (Kp). The data set is classed as functional. The note with it: Klebsiella pneumoniae, ATCC 10031; read-out: MIC. In outline:
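Serial 2-fold agar dilution in Mueller Hinton medium, run side by side with reference quinolones.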

In data set [1] the test system is Pseudomonas aeruginosa. Description: In vivo efficacy as ED50 against Pseudomonas aeruginosa HS-116 by oral administration in mice. It counts as functional. The note with it: Pseudomonas aeruginosa, po; read-out: ED50. In outline: (§2)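 Mice, 4 groups of 10, infected intraperitoneally with slightly more than the LD100 of the organism. A single oral dose was given immediately after infection, with four doses (one per group) chosen from in vitro activity. Survival was scored after one week. ED50 (total dose, mg/kg, protecting 50%) was interpolated among group survival rates.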

The subject of data set [2] is Staphylococcus aureus. Description: In vivo efficacy as ED50 against Staphylococcus aureus HS-93 by oral administration in mice. The note with it: Staphylococcus aureus, po; read-out: ED50. It counts as functional. In outline:
as §2

Data set [3] concerns Escherichia coli. The data set is described as follows: In vivo efficacy as ED50 against Escherichia coli HM-42 by oral administration in mice. The data set is classed as functional. As to conditions: Escherichia coli, po; read-out: ED50. A digest of the protocol:
as §2

For the next data set, the system named is Proteus vulgaris. Description: In vitro antibacterial activity measured as minimum inhibitory concentration was evaluated on proteus vulgaris ATCC 8427 (Pv). The note with it: Proteus vulgaris, ATCC 8427; read-out: MIC. It counts as functional. In outline:
as §1

Data set [4] has as its system Pseudomonas aeruginosa. The data set is described as follows: In vitro antibacterial activity measured as minimum inhibitory concentration was evaluated on Pseudomonas aeruginosa ATCC 10145 (Pa). As to conditions: Pseudomonas aeruginosa, ATCC 10145; read-out: MIC. It counts as functional. A digest of the protocol: as §1
In data set [5] the test system is Staphylococcus aureus. The data set is described as follows: In vitro antibacterial activity measured as minimum inhibitory concentration was evaluated on Staphylococcus aureus ATCC 25178 (Sa). The data set is classed as functional. The note with it: Staphylococcus aureus, ATCC 25178; read-out: MIC. In outline:
as §1

Data set [6] relates to Staphylococcus epidermidis. Description: In vitro antibacterial activity measured as minimum inhibitory concentration was evaluated on Staphylococcus epidermidis ATCC 155-1 (Se). It counts as functional. The note with it: Staphylococcus epidermidis, ATCC 155-1; read-out: MIC. A digest of the protocol: as §1
The test system of another data set is Enterococcus faecalis. Description: In vitro antibacterial activity measured as minimum inhibitory concentration was evaluated on Streptococcus faecalis ATCC 10541 (Sf). The data set is classed as functional. The note with it: Enterococcus faecalis, ATCC 10541; read-out: MIC. A digest of the protocol: as §1
Data set [7] concerns Escherichia coli. Description: In vitro antibacterial activity measured as minimum inhibitory concentration, was evaluated on Escherichia coli ATCC 23559(Ec). It counts as functional. The note with it: Escherichia coli, ATCC 23559; read-out: MIC. A digest of the protocol:
as §1

The subject of a further data set is Morganella morganii. The data set is described as follows: In vitro antibacterial activity measured as minimum inhibitory concentration was evaluated on morganella morganii ATCC 8019 (Mm). It counts as functional. As to conditions: Morganella morganii, ATCC 8019; read-out: MIC. In outline: as §1
For data set [8] the following is noted: mouse, in vivo, po, 50 mg/kg.

As a reminder, the MIC is the smallest concentration in the dilution series that meets the test's criterion for growth inhibition. As usually defined, the ED50 is the midpoint of the dose-response relation. Turning to `C[C@@H]1[C@@H](N)CN1c1c(F)cc2c(=O)c(C(=O)O)cn3c2c1OC[C@@H]3C`, the MIC turned out to be 0.5 µg/mL (≈ 1.44 µM) in the data set with Bacillus cereus; 0.12 µg/mL (≈ 0.345 µM) with Bacillus subtilis; 0.25 µg/mL (≈ 0.72 µM) in the data set on Enterobacter cloacae; 0.06 µg/mL (≈ 0.173 µM) in the data set on Klebsiella pneumoniae; 0.5 µg/mL (≈ 1.44 µM) in the data set on Proteus vulgaris; 4 µg/mL (≈ 11.5 µM) with Pseudomonas aeruginosa [4]. The MIC in the data set on Staphylococcus aureus [5] stood at 0.25 µg/mL (≈ 0.72 µM); in data set [6], 0.25 µg/mL (≈ 0.72 µM); in the data set on Enterococcus faecalis, 1 µg/mL (≈ 2.88 µM); with Escherichia coli [7], 0.25 µg/mL (≈ 0.72 µM); with Morganella morganii, 0.12 µg/mL (≈ 0.345 µM). The ED50 in the data set on Pseudomonas aeruginosa [1] was 53 mg/kg; with Staphylococcus aureus [2], 46.1 mg/kg; in the data set with Escherichia coli [3], 50 mg/kg.
A word on the AUC: it is concentration integrated over time. The low end stands for less exposure, the high end for more exposure. With `C[C@@H]1[C@@H](N)CN1c1cc2c(cc1F)c(=O)c(C(=O)O)cn2C1CC1`, the MIC turned out to be 1 µg/mL (≈ 3.02 µM) in the data set on Bacillus cereus; 0.25 µg/mL (≈ 0.754 µM) in the data set on Bacillus subtilis; 0.25 µg/mL (≈ 0.754 µM) in the data set on Enterobacter cloacae; 0.25 µg/mL (≈ 0.754 µM) with Klebsiella pneumoniae; 1 µg/mL (≈ 3.02 µM) with Proteus vulgaris; 4 µg/mL (≈ 12.1 µM) with Pseudomonas aeruginosa [4]. The MIC in the data set with Staphylococcus aureus [5] came out at 1 µg/mL (≈ 3.02 µM); in [6], 1 µg/mL (≈ 3.02 µM); with Enterococcus faecalis, 2 µg/mL (≈ 6.04 µM); in the data set with Escherichia coli [7], 0.25 µg/mL (≈ 0.754 µM); in the data set on Morganella morganii, 0.5 µg/mL (≈ 1.51 µM). The AUC in data set [8] came to 2200 ng·h/mL.
`CC1C(N)CN1c1nc2c(cc1F)c(=O)c(C(=O)O)cn2-c1ccc(F)cc1F` (stereo not given): the MIC stood at 0.06 µg/mL (≈ 0.148 µM) in the data set with Bacillus subtilis; 0.06 µg/mL (≈ 0.148 µM) in the data set with Klebsiella pneumoniae; 1 µg/mL (≈ 2.47 µM) with Proteus vulgaris; 1 µg/mL (≈ 2.47 µM) with Pseudomonas aeruginosa [4]; 1 µg/mL (≈ 2.47 µM) with Enterococcus faecalis; 0.12 µg/mL (≈ 0.297 µM) with Escherichia coli [7]. In addition, the ED50 with Pseudomonas aeruginosa [1] was 140 mg/kg; with Staphylococcus aureus [2], 8.9 mg/kg; with Escherichia coli [3], 3.3 mg/kg.
Regarding `CCn1cc(C(=O)O)c(=O)c2c(N)c(F)c(N3C[C@H](N)[C@H]3C)c(F)c21`, the MIC with Bacillus cereus was found to be 0.25 µg/mL (≈ 0.71 µM); in the data set with Bacillus subtilis, 0.06 µg/mL (≈ 0.17 µM); in the data set on Enterobacter cloacae, 0.06 µg/mL (≈ 0.17 µM); in the data set with Klebsiella pneumoniae, 0.25 µg/mL (≈ 0.71 µM); with Proteus vulgaris it was 0.25 µg/mL (≈ 0.71 µM); with Pseudomonas aeruginosa [4] it was 0.5 µg/mL (≈ 1.42 µM). For the same compound, the MIC with Staphylococcus aureus [5] turned out to be 0.12 µg/mL (≈ 0.341 µM); in [6], 0.25 µg/mL (≈ 0.71 µM); with Enterococcus faecalis, 0.25 µg/mL (≈ 0.71 µM); with Escherichia coli [7], 0.25 µg/mL (≈ 0.71 µM); with Morganella morganii, 0.06 µg/mL (≈ 0.17 µM). Also, in data set [8], the AUC is 12500 ng·h/mL.
Regarding `C[C@@H]1[C@@H](N)CN1c1c(F)cc2c(=O)c(C(=O)O)cn(C3CC3)c2c1Cl`, the MIC stood at 0.5 µg/mL (≈ 1.37 µM) in the data set on Bacillus cereus; 0.12 µg/mL (≈ 0.328 µM) in the data set with Bacillus subtilis; 0.25 µg/mL (≈ 0.683 µM) in the data set with Enterobacter cloacae; 2 µg/mL (≈ 5.47 µM) in the data set on Klebsiella pneumoniae; 0.25 µg/mL (≈ 0.683 µM) with Proteus vulgaris; 4 µg/mL (≈ 10.9 µM) with Pseudomonas aeruginosa [4]. Also, the MIC was determined as 0.5 µg/mL (≈ 1.37 µM) in the data set with Staphylococcus aureus [5]; 0.5 µg/mL (≈ 1.37 µM) in [6]; 0.25 µg/mL (≈ 0.683 µM) in the data set with Enterococcus faecalis; 0.25 µg/mL (≈ 0.683 µM) with Escherichia coli [7]; 0.25 µg/mL (≈ 0.683 µM) in the data set on Morganella morganii. The ED50 was found to be 147 mg/kg in the data set with Pseudomonas aeruginosa [1], 19.1 mg/kg in the data set on Staphylococcus aureus [2] and 18.4 mg/kg with Escherichia coli [3].
With `CC1C(N)CN1c1c(F)c(N)c2c(=O)c(C(=O)O)cn(C3CC3)c2c1F` (stereo not given), the MIC in the data set on Bacillus cereus worked out at 0.015 µg/mL (≈ 0.0412 µM); in the data set with Bacillus subtilis it was 0.015 µg/mL (≈ 0.0412 µM); in the data set with Enterobacter cloacae it was 0.015 µg/mL (≈ 0.0412 µM); in the data set with Klebsiella pneumoniae, 0.015 µg/mL (≈ 0.0412 µM); in the data set with Proteus vulgaris, 0.06 µg/mL (≈ 0.165 µM); in the data set on Staphylococcus aureus [5], 0.015 µg/mL (≈ 0.0412 µM). Further, the MIC was found to be 0.015 µg/mL (≈ 0.0412 µM) in [6], 0.06 µg/mL (≈ 0.165 µM) in the data set with Enterococcus faecalis, 0.015 µg/mL (≈ 0.0412 µM) in the data set on Escherichia coli [7] and 0.015 µg/mL (≈ 0.0412 µM) in the data set on Morganella morganii. Moreover, the median effective dose (ED50) in the data set with Pseudomonas aeruginosa [1] is 102 mg/kg; with Staphylococcus aureus [2] it was 8.7 mg/kg; in the data set on Escherichia coli [3], 4.2 mg/kg.
With `CC1C(N)CN1c1nc2c(cc1F)c(=O)c(C(=O)O)cn2C1CC1` (stereo not given), the MIC in the data set with Bacillus cereus worked out at 0.06 µg/mL (≈ 0.181 µM); in the data set with Bacillus subtilis it was 0.03 µg/mL (≈ 0.0903 µM); with Enterobacter cloacae, 0.03 µg/mL (≈ 0.0903 µM); in the data set with Klebsiella pneumoniae, 0.03 µg/mL (≈ 0.0903 µM); in the data set on Proteus vulgaris, 0.06 µg/mL (≈ 0.181 µM); with Pseudomonas aeruginosa [4] it was 0.5 µg/mL (≈ 1.5 µM). Moreover, the MIC with Escherichia coli [7] and in the data set with Morganella morganii was 0.03 µg/mL (≈ 0.0903 µM) throughout. The ED50 with Pseudomonas aeruginosa [1] is 95 mg/kg; in the data set on Staphylococcus aureus [2], 13.8 mg/kg; in the data set with Escherichia coli [3], 3.5 mg/kg.
